Data reported in ChEMBL document CHEMBL4229411, “Senolytic activity of piperlongumine analogues: Synthesis and biological evaluation” (Bioorg Med Chem, 2018).
Calls of active or inactive are those of the source. No cut-off for these calls is given here.

How the values were obtained:
[1] = system: WI-38; assay: Induction of apoptosis in ionizing radiation induced human WI38 senescent cells assessed as live cells at 10 uM after 48 hrs by Annexin V-FITC/propidium iodide staining based flow cytometry (reference value: 87%); type: functional
[2] = system: WI-38; assay: Induction of apoptosis in ionizing radiation induced human WI38 senescent cells assessed as early apoptotic cells at 10 uM after 48 hrs by Annexin V-FITC/propidium iodide staining based flow cytometry (reference value: […]); type: functional
[3] = system: WI-38; assay: Induction of apoptosis in ionizing radiation induced human WI38 senescent cells assessed as late apoptotic cells at 10 uM after 48 hrs by Annexin V-FITC/propidium iodide staining based flow cytometry (reference value: […]); type: functional
[4] = system: WI-38; assay: Induction of apoptosis in ionizing radiation induced human WI38 senescent cells assessed as necrotic cells at 10 uM after 48 hrs by Annexin V-FITC/propidium iodide staining based flow cytometry (reference value: […]); type: functional
[5] = Toxicity in po dosed mouse; type: organism-based; settings: in vivo
[6] = system: WI-38; assay: Senolytic activity against non-senescent human WI38 cells assessed as reduction in cell viability by propidium iodide staining based flow cytometry
In short: (§1)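 WI-38 fibroblasts were grown in DMEM/10% FBS with penicillin/streptomycin at 37 °C, 5% CO2. Low-passage cells (<25 passages) served as non-senescent controls.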

[7] = system: WI-38; assay: Senolytic activity against ionizing radiation induced human WI38 senescent cells assessed as reduction in cell viability by propidium iodide staining based flow cytometry; type: functional; in short: as §1
[8] = Selectivity index, ratio of EC50 for non-senescent human WI38 cells to EC50 for ionizing radiation induced human WI38 senescent cells; type: functional, WI-38
In short: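 Human WI-38 fibroblasts were grown in DMEM with 10% FBS and penicillin/streptomycin at 37 °C in 5% CO2. Low-passage cells (<25 passages) served as non-senescent controls. Viability was read by flow cytometry.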

[9] = target: T1, Oxidation resistance protein 1 (Homo sapiens) (UniProt Q8N573); assay: Induction of OXR1 degradation in ionizing radiation induced human WI38 senescent cells at 5 uM after 24 hrs by Western blot analysis
T1 sequence (whole entry): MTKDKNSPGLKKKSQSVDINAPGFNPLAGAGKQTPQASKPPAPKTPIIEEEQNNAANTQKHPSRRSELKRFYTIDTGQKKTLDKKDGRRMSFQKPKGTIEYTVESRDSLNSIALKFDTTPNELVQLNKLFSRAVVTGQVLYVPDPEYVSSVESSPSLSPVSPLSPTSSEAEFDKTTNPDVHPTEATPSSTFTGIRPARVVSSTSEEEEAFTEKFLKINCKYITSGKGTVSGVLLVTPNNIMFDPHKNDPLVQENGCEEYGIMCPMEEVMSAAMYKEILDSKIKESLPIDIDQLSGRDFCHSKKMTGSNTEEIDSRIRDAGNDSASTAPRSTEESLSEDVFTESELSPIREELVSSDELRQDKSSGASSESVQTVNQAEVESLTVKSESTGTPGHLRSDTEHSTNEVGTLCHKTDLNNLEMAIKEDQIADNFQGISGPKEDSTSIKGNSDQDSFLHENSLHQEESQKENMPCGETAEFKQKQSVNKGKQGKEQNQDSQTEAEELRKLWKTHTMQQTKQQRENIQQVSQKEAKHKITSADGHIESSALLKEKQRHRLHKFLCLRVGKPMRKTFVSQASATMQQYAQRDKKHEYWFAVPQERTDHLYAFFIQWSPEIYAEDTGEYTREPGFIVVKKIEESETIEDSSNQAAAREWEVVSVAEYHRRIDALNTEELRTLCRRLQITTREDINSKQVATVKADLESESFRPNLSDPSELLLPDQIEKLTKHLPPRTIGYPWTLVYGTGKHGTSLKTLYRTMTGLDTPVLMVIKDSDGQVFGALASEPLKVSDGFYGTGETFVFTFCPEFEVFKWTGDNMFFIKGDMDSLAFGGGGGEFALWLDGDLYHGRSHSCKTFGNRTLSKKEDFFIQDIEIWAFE
In short: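 Cells were lysed in RIPA buffer with EDTA/EGTA and proteins were transferred to PVDF. Membranes were blocked in 5% nonfat milk/TBST and probed overnight at 4 °C for OXR1 and β-actin. Bands were quantified; mean ± SEM, n = 3.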

[10] = system: WI-38; assay: Induction of ROS production in ionizing radiation induced human WI38 senescent cells up to 64 uM after […] by DHR123 dye based flow cytometry; type: functional, cell-based

In the case of `CC(C)[C@H](NC(=O)c1ccc2ccccc2n1)C(=O)N[C@@H](CC(=O)O)C(=O)COc1c(F)cccc1F`, the Activity [1] is reported as 80.9%, the Activity [2] is reported as 7.7% and the Activity [3] is reported as 8%. The Activity [4] was 3.4%.

In the case of `COc1cc(/C=C/C(=O)N2CCC=CC2=O)cc(OC)c1OC` [PIPLARTINE], the MTD [5] is reported as > 1000 mg/kg, the EC50 [6] is reported as 20.3 µM and the EC50 [7] is reported as 8 µM. The “Ratio EC50” value [8] was 2.5, the Activity [9] was “Active” and the Activity [10] was “Active”.

With `C=C1CCCN(C(=O)/C=C/c2cc(OC)c(OC)c(OC)c2)C1=O` the Activity [9] was “Active”.

For `C=C1CCCCN(C(=O)/C=C/c2cc(OC)c(OC)c(OC)c2)C1=O`, the Activity [9] was “Active”.

In the case of `C=C1CCN(C(=O)/C=C/c2cc(OC)c(OC)c(OC)c2)C1=O`, the Activity [9] is reported as “Active”.
